Measured values: publication PMC3082393 (Journal of medicinal chemistry, 2011)

Assays:
H460 and T29Kt1 cells = experiment: Structure-activity statements from the cell viability assay; design: species or system human; details: based on IC50 values of Table 1
T29 and T29Kt1 cells = experiment: Levels of compound 34 in cells after treatment; type: cell-based; details: 10 μM, all time points up to 5 h after treatment, normalized with protein amount
In short: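 T29 and T29Kt1 cells at 80–90% confluence were given 10 μM test compound and collected by trypsin at time points up to 5 h. After a PBS wash, cells were lysed (M-PER) and homogenised, and supernatant protein was measured by BCA. Supernatant was deproteinised with 2 volumes of acetonitrile, spun at 4°C and concentrated under nitrogen. Drug was quantified by C18 HPLC (acetonitrile/water gradient, 230 nm) against an indole-methanol internal standard, then normalised to protein.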

[1] = tested on: phosphorylation of the CTD of RNA polymerase II; details: cited from earlier work
CDK9 = details: ref Our previous study; cited from earlier work
CDK7 = details: ref Our previous study; cited from earlier work
[2] = tested on: cancer cells that were highly susceptible to oncrasin-1; details: cancer cells highly susceptible to oncrasin-1; cited from earlier work

SMILES: CC(=O)OCc1cn(Cc2ccc(Cl)cc2)c2ccccc12 [Compound 60, 1-[(4-chlorophenyl)methyl]-1H-indole-3-methyl acetate]
- Antitumor activity (structure-activity statement in words) (H460 and T29Kt1 cells): equipotent to compound 35

SMILES: Clc1cccc(Cn2cc(Cc3cn(Cc4cccc(Cl)c4)c4ccccc34)c3ccccc32)c1 [Compound 68, bis[1-[(3-chlorophenyl)methyl]-1H-indole-3-]methane]
- Antitumor activity (structure-activity statement in words) (H460 and T29Kt1 cells): complete loss of antitumor activity

SMILES: Brc1cccc(Cn2cc(Cc3cn(Cc4cccc(Br)c4)c4ccccc34)c3ccccc32)c1 [Compound 69, bis[1-[(3-bromophenyl)methyl]-1H-indole-3-]methane]
- Antitumor activity (structure-activity statement in words) (H460 and T29Kt1 cells): complete loss of antitumor activity

SMILES: OCc1cn(Cc2ccc(Cl)cc2)c2ccc(F)cc12 [Compound 51, 1-[(4-chlorophenyl)methyl]-5-fluoro-1H-indole-3-methanol]
- Antitumor activity (structure-activity statement in words) (H460 and T29Kt1 cells): best potency

SMILES: CC(C)Cn1cc(C=O)c2ccccc21 [Compound 22]
- Antitumor activity (structure-activity statement in words) (H460 and T29Kt1 cells): complete or partial loss of activity

SMILES: CC(O)c1cn(Cc2ccc(Cl)cc2)c2ccccc12 (stereo not shown) [Compound 58, 1-[1-[(4-chlorophenyl)methyl]-1H-indole-3-] ethanol]
- Antitumor activity (structure-activity statement in words) (H460 and T29Kt1 cells): dramatic reduction or complete loss of activity

SMILES: OCc1cn(Cc2cccc(Cl)c2)c2ccccc12 [Compound 34, 1-[(3-chlorophenyl)methyl]-1H-indole-3-methanol]
- Level of compound in T29 cells relative to T29Kt1 cells (T29 and T29Kt1 cells): twice

SMILES: OCCc1cn(Cc2ccc(Cl)cc2)c2ccccc12 [Compound 56, 2-[1-[(4-chlorophenyl)methyl]-1H-indole-3-]ethanol]
- Antitumor activity (structure-activity statement in words) (H460 and T29Kt1 cells): dramatic reduction or complete loss of activity

SMILES: OCCCc1cn(Cc2ccccc2)c2ccccc12 [Compound 57]
- Antitumor activity (structure-activity statement in words) (H460 and T29Kt1 cells): dramatic reduction or complete loss of activity

SMILES: COCc1cn(Cc2ccc(Cl)cc2)c2ccccc12 [Compound 59, 1-[(4-chlorophenyl)methyl]-1H-indole-3-methoxymethane]
- Antitumor activity (structure-activity statement in words) (H460 and T29Kt1 cells): dramatic loss of activity

SMILES: O=Cc1cn(Cc2ccc(Cl)cc2)c2ccccc12 [Oncrasin-1, 1-[(4-chlorophenyl)methyl]-1H-indole-3-carboxaldehyde]
- CTD phosphorylation in sensitive cancer cell lines [1]: suppressed phosphorylation
- Direct inhibitory effect on CDK9 (CDK9): moderate
- Direct inhibitory effect on CDK7 (CDK7): moderate

SMILES: Cc1cn(Cc2ccc(Cl)cc2)c2ccccc12 [Compound 66, 1-[(4-chlorophenyl)methyl]-1H-indole-3-methane]
- Antitumor activity (structure-activity statement in words) (H460 and T29Kt1 cells): dramatic reduction or complete loss of activity

SMILES: O=C(O)c1cn(Cc2ccc(Cl)cc2)c2ccccc12 [Compound 63, 1-[(4-chlorophenyl)methyl]-1H-indole-3-carboxylic acid]
- Antitumor activity (structure-activity statement in words) (H460 and T29Kt1 cells): dramatic reduction or complete loss of activity

SMILES: OCc1c[nH]c2ccccc12 [indole-3-carbinol]
- Antitumor activity [2]: did not have observable antitumor activity

SMILES: O=Cc1cn(CCCOc2ccc(Cl)cc2)c2ccccc12 [Compound 15]
- Antitumor activity (structure-activity statement in words) (H460 and T29Kt1 cells): retained its activity and selectivity

SMILES: O=C(O)c1cn(Cc2ccccc2)c2ccccc12 [Compound 62]
- Antitumor activity (structure-activity statement in words) (H460 and T29Kt1 cells): dramatic reduction or complete loss of activity

SMILES: Cc1ccc(Cn2cc(CO)c3cc(F)ccc32)cc1 [Compound 55, 1-[(4-methylphenyl)methyl]-5-fluoro-1H-indole-3-methanol]
- Antitumor activity (structure-activity statement in words) (H460 and T29Kt1 cells): best potency
